Calls of active or inactive are those of the source. The rule behind the calls is not given here.
Assays:
Melanocortin receptor 4 [1] = molecular target: T1, Melanocortin receptor 4 (Homo sapiens, UniProt P32245); assay: In vitro intrinsic activity against human Melanocortin 4 receptor (MC4R)
Melanocortin receptor 3 [2] = molecular target: T2, Melanocortin receptor 3 (Homo sapiens, UniProt P41968); assay: In vitro intrinsic activity against human Melanocortin 3 receptor (MC3R)
[3] = molecular target: T3, Melanocyte-stimulating hormone receptor (Homo sapiens, UniProt Q01726); assay: In vitro intrinsic activity against human Melanocortin 1 receptor (MC1R)
Melanocortin receptor 5 [4] = molecular target: T4, Melanocortin receptor 5 (Homo sapiens, UniProt P33032); assay: In vitro intrinsic activity against human Melanocortin 5 receptor (MC5R)
T4 sequence (P33032 whole entry): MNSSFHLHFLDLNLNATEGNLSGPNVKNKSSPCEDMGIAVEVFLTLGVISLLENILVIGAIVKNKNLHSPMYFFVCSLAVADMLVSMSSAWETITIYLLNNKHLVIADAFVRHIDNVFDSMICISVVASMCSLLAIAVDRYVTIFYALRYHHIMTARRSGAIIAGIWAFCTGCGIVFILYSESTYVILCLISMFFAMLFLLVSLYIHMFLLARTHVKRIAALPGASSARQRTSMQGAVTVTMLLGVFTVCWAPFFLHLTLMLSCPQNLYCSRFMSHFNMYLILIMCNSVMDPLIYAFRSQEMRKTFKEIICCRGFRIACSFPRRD
Outline: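 A SPA-based cAMP assay was run in CHO cells overexpressing human MC-5R. EC50 and intrinsic activity (%) are given ± SEM.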

[5] = molecular target: T3, Melanocyte-stimulating hormone receptor; assay: In vitro inhibitory concentration against human Melanocortin 1 receptor (MC1R)
[6] = molecular target: T3, Melanocyte-stimulating hormone receptor; assay: In vitro effective concentration towards human Melanocortin 1 receptor (MC1R) in SPA-based cAMP assay in melanoma cells; format: cell-based
Melanocortin receptor 5 [7] = molecular target: T4, Melanocortin receptor 5; assay: In vitro effective concentration towards human Melanocortin 5 receptor (MC5R) was determined by a SPA-based cAMP assay in melanoma cells; format: cell-based
Melanocortin receptor 4 [8] = molecular target: T1, Melanocortin receptor 4; assay: In vitro effective concentration towards human Melanocortin 4 receptor (MC4R) was determined by a SPA-based cAMP assay in melanoma cells; format: cell-based
Melanocortin receptor 3 [9] = molecular target: T2, Melanocortin receptor 3; assay: In vitro effective concentration towards human Melanocortin 3 receptor (MC3R) was determined by a SPA-based cAMP assay in melanoma cells; format: cell-based
[10] = Cl value was determined by intravenous administration of 6.8 umol/kg dose in mice; format: ADME, organism-based; details: mouse, in vivo
Outline: (§1)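 Balb/c mice (n = 3) given a single intravenous dose of 6.8 μmol/kg in 50:50 PEG400–water, with plasma pharmacokinetic parameters derived from the concentration–time profile.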

[11] = Half life by intravenous administration of 6.8 umol/kg dose in mice; format: ADME, organism-based; details: mouse, in vivo; outline: as §1
[12] = MRT value was determined by intravenous administration of 6.8 umol/kg dose in mice; format: ADME, organism-based; details: mouse, in vivo; outline: as §1
[13] = Cmax value was evaluated in mice by intravenous administration of 6.8 umol/kg dose; format: ADME, organism-based; parameters: dose 6.8 umol/kg, route intravenous; details: mouse, in vivo; outline: as §1
Melanocortin receptor 3 [14] = molecular target: T2, Melanocortin receptor 3; assay: In vitro inhibitory concentration against human Melanocortin 3 receptor (MC3R)
[15] = Vss value was determined by intravenous administration of 6.8 umol/kg dose in mice; format: ADME, organism-based; details: mouse, in vivo, read-out: Vss; outline: as §1
Melanocortin receptor 3 [16] = molecular target: T2, Melanocortin receptor 3; assay: In vitro effective concentration towards human Melanocortin-3 receptor (MC3R) was determined by a SPA-based cAMP assay in melanoma cells; format: cell-based

T1 sequence (P32245 whole entry): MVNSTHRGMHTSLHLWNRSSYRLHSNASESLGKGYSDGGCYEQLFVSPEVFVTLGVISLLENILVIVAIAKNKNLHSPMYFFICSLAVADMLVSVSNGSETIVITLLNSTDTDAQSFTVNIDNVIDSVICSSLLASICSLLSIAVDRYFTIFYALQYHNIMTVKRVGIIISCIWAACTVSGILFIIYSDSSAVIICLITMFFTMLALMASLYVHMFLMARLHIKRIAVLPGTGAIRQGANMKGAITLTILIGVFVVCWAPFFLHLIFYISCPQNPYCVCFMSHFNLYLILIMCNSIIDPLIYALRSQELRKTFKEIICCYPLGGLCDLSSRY
T2 sequence (P41968 whole entry): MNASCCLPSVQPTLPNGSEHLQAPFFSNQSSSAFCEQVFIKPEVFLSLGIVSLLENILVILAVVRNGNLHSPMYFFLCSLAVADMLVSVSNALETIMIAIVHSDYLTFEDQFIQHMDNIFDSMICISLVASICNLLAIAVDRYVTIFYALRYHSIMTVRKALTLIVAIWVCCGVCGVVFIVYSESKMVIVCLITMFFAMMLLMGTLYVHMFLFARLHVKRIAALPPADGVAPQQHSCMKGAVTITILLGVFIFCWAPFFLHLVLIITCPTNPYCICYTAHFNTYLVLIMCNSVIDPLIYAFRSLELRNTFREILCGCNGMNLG

| SMILES | Intrinsic activity (Melanocortin receptor 4 [1]) [%] | Intrinsic activity (Melanocortin receptor 3 [2]) [%] | Intrinsic activity [3] [%] | Intrinsic activity (Melanocortin receptor 5 [4]) [%] | IC50 [5] [nM] | EC50 [6] [nM] | EC50 (Melanocortin receptor 5 [7]) [nM] | EC50 (Melanocortin receptor 4 [8]) [nM] | further results |
| --- | --- | --- | --- | --- | --- | --- | --- | --- | --- |
| CCCC(=O)C1(c2ccccc2)CCN(C(=O)[C@@H](Cc2ccc(OC)cc2)NC(=O)CCc2cnc[nH]2)CC1 |  |  |  |  | 18 | 2.5 | 9400 | 840 | EC50 (Melanocortin receptor 3 [9]): 7000 nM |
| CCCC(=O)C1(c2ccccc2)CCN(C(=O)[C@@H](Cc2ccc(OC)cc2)NC(=O)[C@@H](N)Cc2cncn2C)CC1 | 39 | 2.1 | 92 | 15 | 120 | 28 | 4400 | 2600 | clearance [10]: 110 mL/min/kg; half-life [11]: 1.5 h; MRT [12]: 1.2 h; Cmax [13]: 2200 nM; NA (Melanocortin receptor 3 [14]): inactive; Vd [15]: 8.2 L/kg |
| CCCC(=O)C1(c2ccccc2)CCN(C(=O)[C@@H](Cc2ccc(OC)cc2)NC(=O)[C@H](N)Cc2cnc[nH]2)CC1 |  |  |  |  | 32 | 1.5 | 10000 | 630 | EC50 (Melanocortin receptor 3 [9]): 1700 nM |
| CCCC(=O)C1(c2ccccc2)CCN(C(=O)[C@@H](Cc2ccc(OC)cc2)NC(=O)[C@@H](Cc2cnc[nH]2)NC(=O)c2ccccc2)CC1 |  |  |  |  | 3.1 | 0.19 | 2100 | 2.9 | EC50 (Melanocortin receptor 3 [9]): 250 nM |
| CCCC(=O)C1(c2ccccc2)CCN(C(=O)[C@@H](Cc2ccc(OC)cc2)NC(=O)[C@H](O)Cc2cnc[nH]2)CC1 |  |  |  |  | 5.5 | 3.8 | 2700 | 77 | EC50 (Melanocortin receptor 3 [16]): 3900 nM |
| CCCC(=O)C1(c2ccccc2)CCN(C(=O)[C@@H](Cc2ccc(OC)cc2)NC(=O)[C@H](N)Cc2cncn2C)CC1 |  |  | 34 |  | 1500 | 510 |  |  |  |
| COc1ccc(C[C@@H](NC(=O)[C@H]2Cc3ccccc3CN2)C(=O)N2CCC3(CC2)CN(S(C)(=O)=O)c2ccccc23)cc1 | 95 |  | 80 |  |  | 220 |  | 40 |  |
| CCCC(=O)C1(c2ccccc2)CCN(C(=O)[C@@H](Cc2ccc(OC)cc2)NC(=O)[C@@H](N)Cc2cnc[nH]2)CC1 |  |  |  |  | 1300 | 400 |  |  |  |

Second part, led by results:

| Intrinsic activity (Melanocortin receptor 4 [1]) [%] | Intrinsic activity (Melanocortin receptor 3 [2]) [%] | Intrinsic activity [3] [%] | Intrinsic activity (Melanocortin receptor 5 [4]) [%] | IC50 [5] [nM] | EC50 [6] [nM] | EC50 (Melanocortin receptor 5 [7]) [nM] | EC50 (Melanocortin receptor 4 [8]) [nM] | SMILES | further results |
| --- | --- | --- | --- | --- | --- | --- | --- | --- | --- |
| 103 | 98 | 93 | 40 |  |  |  |  | CCCC(=O)C1(c2ccccc2)CCN(C(=O)[C@@H](Cc2ccc(OC)cc2)NC(=O)[C@H](N)Cc2c[nH]cn2)CC1 |  |
| 95 | 85 | 90 | 20 |  |  |  |  | CCCC(=O)C1(c2ccccc2)CCN(C(=O)[C@@H](Cc2ccc(OC)cc2)NC(=O)[C@H](O)Cc2c[nH]cn2)CC1 |  |
| 95 | 100 | 98 | 65 |  |  |  |  | CCCC(=O)C1(c2ccccc2)CCN(C(=O)[C@@H](Cc2ccc(OC)cc2)NC(=O)[C@@H](Cc2c[nH]cn2)NC(=O)c2ccccc2)CC1 |  |
|  |  | 67 |  |  |  |  |  | CCCC(=O)C1(c2ccccc2)CCN(C(=O)[C@@H](Cc2ccc(OC)cc2)NC(=O)[C@@H](N)Cc2c[nH]cn2)CC1 |  |
| 92 | 85 | 97 | 32 |  |  |  |  | CCCC(=O)C1(c2ccccc2)CCN(C(=O)[C@@H](Cc2ccc(OC)cc2)NC(=O)CCc2c[nH]cn2)CC1 |  |
| 96 | 90 | 96 | 90 | 5.1 | 0.35 | 3900 | 23 | CCCC(=O)C1(c2ccccc2)CCN(C(=O)[C@@H](Cc2ccc(OC)cc2)NC(=O)[C@@H](Cc2c[nH]cn2)NC(C)=O)CC1 | EC50 (Melanocortin receptor 3 [9]): 2200 nM |

Source: ChEMBL document CHEMBL1136734, “Discovery of tyrosine-based potent and selective melanocortin-1 receptor small-molecule agonists with anti-inflammatory properties” (J Med Chem, 2003)
